High-throughput results as filed in PubChem BioAssay.
An excerpt weighted towards active compounds, which were near 1.4% of everything screened.
NS3 helicase inh: HCV NS3 helicase inhibition; NS3 helicase DNA unwinding, Cy5 molecular beacon fluorescence; inhibition, % at 10.9 µM; actives 0.56% (n = 290,000); AID 1800;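 active means inhibition above the mean of all tested compounds plus 3 SD, set per campaign, cut at about 35% in these data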;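 further: 0% = DMSO wells and 100% = thioflavine S control wells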
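Compound dosing – single dose, 10.9 µM nominal final, DMSO 0.8% final · System – NS3 helicase fragment of HCV · Buffer or medium – MOPS pH 6.5, MgCl2, DTT, Tween20, BSA · Signal – Cy5 beacon fluorescence read at start and 1 h · Also added – annealed dual-labelled DNA beacon duplex, ATP-started · Schedule – 1 h at 25 °C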
Fh CTSL1 inh: counter-screen for PFM18AAP inhibitors: inhibitors of F. hepatica cathepsin L1; recombinant F. hepatica cathepsin L1, Z-Leu-Arg-MCA fluorescence; inhibition, % at 5.96 µM; actives 0.49% (n = 300,000);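 active means inhibition above the mean of all tested compounds plus 3 SD, set per screening campaign, cut at about 17% in these data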;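 further: 0% = plate median of test compound wells and 100% = 1 µM Z-Phe-Ala-diazomethylketone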
EBNA-1 inhibitor: blocks EBNA-1 binding to DNA. EBNA-1 DNA binding, fluorescence polarization. inhibition, % at 14.8 µM. actives 0.34% (n = 300,000). AID 1950; in the data active means inhibition above about 28%
ZTA counter: counter-screen for EBNA-1 inhibitors: inhibitors of Epstein-Barr virus ZTA | P03206 | ZTA-DNA binding, fluorescence polarization | inhibition, % at 11 µM | actives 0.15% (n = 320,000); in the data active means inhibition above about 33%
Target sequence (P03206 whole entry, looked up): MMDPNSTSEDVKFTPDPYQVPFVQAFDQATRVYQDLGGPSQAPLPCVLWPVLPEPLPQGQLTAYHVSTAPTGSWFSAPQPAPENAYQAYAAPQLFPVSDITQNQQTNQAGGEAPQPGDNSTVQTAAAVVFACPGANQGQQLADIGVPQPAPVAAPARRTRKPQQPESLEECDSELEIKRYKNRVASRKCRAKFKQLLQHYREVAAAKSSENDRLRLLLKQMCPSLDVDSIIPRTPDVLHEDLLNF
EBNA-1 confirm: EBNA-1 (EBV) inhibition, confirmation | inhibition, % at 14.8 µM | actives 35% (n = 830) | AID 2292 | Recombinant EBNA-1 DBD, Cy5-DNA fluorescence polarization | shares compounds with EBNA-1 inhibitor;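 active means mean inhibition across replicates above a set limit taken from the earlier primary screen, cut at about 28% in these data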;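 further: plate controls were EBNA-1 protein with DMSO for no effect and wells lacking EBNA-1 for full effect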
ZTA DNA inh trip: ZTA (EBV) inhibition, triplicate counter-screen. shares compounds with EBNA-1 inhibitor. Zta-ZRE DNA binding, Cy5 fluorescence polarization. inhibition, % at 11.1 µM. 830 tested, under 10 active. AID 2328;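 active means mean inhibition over triplicates above a set limit taken from the primary EBNA-1 screen, cut at about 37% in these data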;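 further: purified full length Zta protein with Cy5 labeled ZRE DNA probe; 0% = Zta with DMSO and 100% = wells lacking Zta protein; inhibitors lower polarization by freeing the labeled DNA probe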
Starred values were filed as active, the others as inactive; nt = not tested or not shown.

SMILES	NS3 helicase inh	Fh CTSL1 inh	EBNA-1 inhibitor	ZTA counter	EBNA-1 confirm	ZTA DNA inh trip
O=Cc1c(N2CCCCCC2)nc2ccccn2c1=O	-5.7	1.2	-0.6	-1.2	nt	nt
C/C(Cn1cnc([N+](=O)[O-])n1)=N\NC(=O)c1cccc(F)c1	1.0	4.1	3.7	0.8	nt	nt
Cc1ccc(NC2Nc3cc(C)nn3S2)c(C)c1 (centres undefined)	5.3	-1.4	-6.0	-12.8	nt	nt
COCCn1c(Cc2ccccc2)nnc1SCC(=O)NC(C)(C)C	1.3	0.4	-5.4	-8.0	nt	nt
COc1ccc2c(c1OC)C(=O)N1C2SC[C@H]1C(=O)NCCC(C)C (some centres undefined)	-7.6	0.1	9.1	-4.8	nt	nt
COc1ccc(NC(=O)Nc2ccccc2F)cc1	2.6	0.8	11.8	-2.1	nt	nt
COc1cccc(NC(=O)C2CCCN(S(=O)(=O)c3ccc(-n4cnnn4)cc3)C2)c1 (centres undefined)	-13.8	3.8	55.3*	-13.7	24.0	2.7
CCn1c(=O)c(C(=O)NCc2ccc(OC)c(OC)c2)c(O)c2ccccc21	3.2	-0.2	30.4*	-1.1	-2.2	0.6
O=C(COC(=O)/C=C/c1ccc(Cl)cc1Cl)Nc1ccc2c(c1)OCCO2	17.9	-3.2	10.0	14.0	nt	nt
O=C(NNC1=NS(=O)(=O)c2ccccc21)C1CC(=O)N(c2ccccc2)C1 (centres undefined)	1.8	-2.4	8.7	-11.2	nt	nt
c1ccc(COc2ccc(Oc3nc(N4CCCCC4)nc(N4CCOCC4)n3)nn2)cc1	-6.8	1.6	13.5	6.9	nt	nt
CCOc1ccc(C(=O)NCCN(C)C)cc1	-0.4	-2.5	-5.8	-7.9	nt	nt
Cc1ccc(C(=O)CSc2nnc(CNc3ccc(C)cc3C)o2)cc1	-3.6	1.3	30.7*	-10.0	0.9	-6.5
Cc1ccc(Nc2nc(Oc3ccc(OCc4ccccc4)nn3)nc(N3CCOCC3)n2)cc1	4.5	3.2	32.4*	-6.4	2.8	-4.7
Cc1ccc(N2C(=O)CC(N(CCc3ccccc3)C(=S)Nc3ccc(N(C)C)cc3)C2=O)cc1 (centres undefined)	-6.1	0.6	56.8*	10.5	17.9	-2.6
COc1ccc(C2CC(C(F)(F)F)n3nc(C(=O)Nc4ccc5c(c4)OCO5)cc3N2)cc1 (centres undefined)	-13.3	-2.1	40.2*	1.4	109.8*	-0.8
CC(=O)c1cn(CC(=O)NCc2ccco2)c2ccccc12	9.4	2.1	6.9	-8.5	nt	nt
Cc1ccc(S(=O)(=O)N2CCCC(C(=O)Nc3ccc(NC(=O)c4ccccn4)cc3)C2)cc1 (centres undefined)	10.2	1.0	77.7*	14.9	30.8*	-9.6
Fc1ccccc1COc1ccccc1/C=N/Nc1nc(N2CCCC2)nc(N2CCCC2)n1	0.9	6.2	8.6	-6.2	nt	nt
O=C(Cn1cnc2ccccc2c1=O)Nc1nc2ccccc2s1	2.0	-0.1	45.2*	5.3	54.8*	1.6
COc1cccc(CNC(=O)c2cc3oc4ccccc4c3n2C)c1OC	-10.6	2.9	31.6*	1.4	24.1	-11.2
CC(C)CN1C(=O)c2ccc(NC(=O)c3cccs3)cc2C1=O	-1.0	2.9	5.2	0.2	nt	nt
COc1ccc(NC(=O)Nc2ccccc2F)cc1Cl	1.2	-1.8	88.8*	-22.1	22.1	13.6
COc1cc(-c2nc3n(n2)C(c2ccncc2)C2=C(CCCC2=O)N3)cc(OC)c1OC (centres undefined)	2.1	2.9	11.4	18.1	nt	nt
O=C(NCc1ccc2c(c1)OCO2)C12CN(Cc3ccccc3)CC1C(c1cccc([N+](=O)[O-])c1)=NO2 (centres undefined)	-5.7	5.6	174.0*	10.8	-20.7	-4.9
SMILES	NS3 helicase inh	Fh CTSL1 inh	EBNA-1 inhibitor	ZTA counter	EBNA-1 confirm	ZTA DNA inh trip
COc1cc(-c2nc3n(n2)C(c2cccc(OC)c2OC)C2=C(CCCC2=O)N3)cc(OC)c1OC (centres undefined)	4.9	3.6	84.5*	3.3	111.5*	0.3
CC(=O)Nc1ccc(S(=O)(=O)Nc2ccc(S(=O)(=O)Nc3ncccn3)cc2)cc1	4.9	-3.8	82.4*	8.1	6.5	8.1
Cc1c(NS(=O)(=O)c2cc(Br)cc3c2N(C(=O)C2CC2)CC3)c(=O)n(-c2ccccc2)n1C	7.5	4.0	14.4	8.4	nt	nt
Nc1ccccc1CNc1nc(NCCO)nc2c1ncn2CCN1CCOCC1	nt	-5.1	10.9	0.0	nt	nt
COC(=O)c1c(NC(=S)NC(=O)c2ccco2)sc2c1CCCC2	5.7	1.3	-7.6	14.0	nt	nt
CCCCN(C(=O)c1cccc(N2C(=O)c3ccccc3C2=O)c1)c1c(N)n(CC(C)C)c(=O)[nH]c1=O	nt	nt	nt	-4.5	nt	nt
O=C(Nc1ccc2oc(=O)ccc2c1)c1ccc(-c2cccc(Cl)c2)o1	12.8	5.8	31.8*	4.6	25.3	21.1
COC(=O)/C=C1/SC(=Nc2ccc(Cl)c(Cl)c2)NC1=O	-1.5	8.0	40.7*	-1.9	-7.9	-10.3
Cc1cc(=O)n2nc(N3CCCC(C(=O)NCc4ccccc4)C3)sc2n1 (centres undefined)	19.4	-1.2	6.7	9.6	nt	nt
COc1cccc(OC)c1C(=O)Nc1nc2cc3c(cc2s1)OCO3	0.1	-3.1	33.3*	-3.2	59.8*	7.1
CCCCN(C(=O)c1cccc(-n2cccc2)c1)c1c(N)n(Cc2ccccc2)c(=O)[nH]c1=O	nt	1.5	30.7*	22.4	-4.5	-6.8
COc1cc(NC(=O)COC(=O)/C=C/c2ccc(Cl)cc2Cl)cc(OC)c1	-0.5	-13.2	53.4*	-2.3	59.2*	6.0
COc1ccc(Cl)cc1NC(=O)CN1CCN(S(=O)(=O)c2ccc(F)cc2)CC1	-1.1	-0.9	44.4*	-21.5	91.2*	10.7
Cc1cc(C)cc(NC(=O)C2CCCN(S(=O)(=O)c3c(C)noc3C)C2)c1 (centres undefined)	0.8	-1.4	43.9*	-4.6	3.1	1.9
Cc1cc(NC(=O)COC(=O)c2oc3c(ccc4ccccc43)c2C)no1	0.2	-2.1	50.4*	16.8	55.6*	4.2
Cc1c(NS(=O)(=O)c2ccc3c(c2)CCN3C(=O)C2CC2)c(=O)n(-c2ccccc2)n1C	-2.8	-0.1	42.8*	4.2	-3.6	0.3
CCCC(=O)c1cc2cc(Cl)ccc2oc1=O	0.5	-5.0	-3.0	-3.5	nt	nt
CN(C)/C=C/C(=O)c1nn(-c2ccc(F)cc2)ccc1=O	-0.7	2.3	3.5	2.5	nt	nt
CCN(CC)CCNC(=O)c1nn(-c2ccc(C)cc2)c(=O)c2c1c1ccccc1n2C	-21.8	4.3	-3.8	-0.6	nt	nt
CCCN1Cc2cccc(C(=O)Nc3ccc(-c4nc5ccccc5[nH]4)cc3)c2C1=O	7.1	5.9	58.3*	-6.0	50.7*	3.4
